Measurements: publication PMC9810488 (Translational and Clinical Pharmacology, 2022)
Like-named read-outs stand apart in the source and are kept apart here.

What was measured:
[1] = cited from earlier work
[2] = cited from earlier work; remark: listed apart in the source
[3] = type: in vivo, human; settings: sitagliptin 100 mg single oral dose, plasma
Method in brief: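 Healthy Korean adults (≥19 years, BMI 18.0–30.0 kg/m2) took a single 100 mg oral tablet with 150 mL water in randomized periods, washout ≥7 days. Heparinized blood was drawn predose and 15 min–48 h postdose, centrifuged 3,000 rpm, 10 min, 4°C, and plasma stored at −70°C. Assay was LC-MS/MS, positive-ion ESI. Noncompartmental: Cmax observed, AUCinf by linear-up log-down trapezoidal rule. ABCB1 genotyped by TaqMan allelic discrimination.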

| Sitagliptin AUCinf ([3]; ABCB1 C1236T CC+CT (n=72)) | Sitagliptin Cmax ([3]; ABCB1 C1236T CT+TT (n=81)) [ng/mL] | Sitagliptin AUCinf ([3]; ABCB1 C3435T CC (n=49)) | Sitagliptin AUCinf ([3]; ABCB1 C3435T CC+CT (n=91)) | Sitagliptin Cmax ([3]; ABCB1 C3435T CT (n=42)) [ng/mL] | Sitagliptin Cmax ([3]; ABCB1 C3435T CT+TT (n=51)) [ng/mL] | Sitagliptin AUCinf ([3]; ABCB1 C3435T TT (n=9)) | Sitagliptin AUCinf ([3]; ABCB1 G2677T/A AA (n=2)) | Sitagliptin AUCinf ([3]; ABCB1 G2677T/A AT+GA (n=37)) | Sitagliptin Cmax ([3]; ABCB1 G2677T/A AT+GA (n=37)) [ng/mL] | Sitagliptin AUCinf ([3]; ABCB1 G2677T/A AT+GT (n=44)) | Sitagliptin Cmax ([3]; ABCB1 G2677T/A AT+GT (n=44)) [ng/mL] | Sitagliptin AUCinf ([3]; ABCB1 G2677T/A GA (n=20)) | Sitagliptin AUCinf ([3]; ABCB1 G2677T/A GA+GT (n=47)) | Sitagliptin AUCinf ([3]; ABCB1 G2677T/A TT (n=9)) | Compound | digoxin concentrations higher in 3435TT homozygous subjects than in CC and CT subjects ([1]; 34 Caucasian subjects) [%] | lower AUC for digoxin in 3435 TT genotype than in CC and CT genotypes ([1]; Japanese study, 114 subjects) [%] | relationship between C3435T SNP and digoxin concentrations ([1]; single digoxin dose) | drug eliminated as unchanged compound in the urine [2] |
| --- | --- | --- | --- | --- | --- | --- | --- | --- | --- | --- | --- | --- | --- | --- | --- | --- | --- | --- | --- |
|  |  |  |  |  |  |  |  |  |  |  |  |  |  |  | C[C@H]1O[C@@H](O[C@H]2[C@@H](O)C[C@H](O[C@H]3[C@@H](O)C[C@H](O[C@H]4CC[C@@]5(C)[C@H](CC[C@@H]6[C@@H]5C[C@@H](O)[C@]5(C)[C@@H](C7=CC(=O)OC7)CC[C@]65O)C4)O[C@@H]3C)O[C@@H]2C)C[C@H](O)[C@@H]1O [digoxin] | 20 | 20 | no relationship |  |
| 3,504.78 ± 655.77 ng*h/mL | 456.01 ± 123.74 | 3,530.20 ± 669.78 ng*h/mL | 3,484.02 ± 630.25 ng*h/mL | 454.26 ± 136.79 | 457.53 ± 130.73 | 3,528.50 ± 564.05 ng*h/mL | 3,481.41 ng*h/mL | 3,501.79 ± 714.08 ng*h/mL | 457.90 ± 98.21 | 3,475.54 ± 576.82 ng*h/mL | 457.31 ± 142.79 | 3,679.91 ± 852.18 ng*h/mL | 3,628.80 ± 723.63 ng*h/mL | 3,477.17 ± 596.14 ng*h/mL | N[C@@H](CC(=O)N1CCn2c(nnc2C(F)(F)F)C1)Cc1cc(F)c(F)cc1F [Sitagliptin] |  |  |  | over 80% |
